Data: ChEMBL document CHEMBL3593169, “Cytotoxic Homoisoflavones from the Bulbs of Bellevalia eigii” (J Nat Prod, 2015)
Converted amounts (≈) assume the structure as drawn. The source made the active and inactive calls. The calls are words filed in the database; no cut-off is given here.

Legend:
Escherichia coli = test: Antimicrobial activity against Escherichia coli incubated for 4 days by broth microdilution method; type: functional
How it was run: (§1)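 Broth microdilution in 1/10-strength BHIB+S; 2-fold compound dilution series inoculated with cell suspension. Incubated 4 days; growth scored visually by turbidity. MIC taken as lowest concentration with no turbidity relative to negative control. Each compound run in triplicate.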

Staphylococcus aureus = test: Antimicrobial activity against Staphylococcus aureus incubated for 4 days by broth microdilution method; type: functional; how it was run: as §1
MDA-MB-435 = test: Cytotoxicity against human MDA-MB-435 cells assessed as reduction in cell growth incubated for 72 hrs; type: functional, cell-based; details: MDA-MB-435, 72 h
How it was run: (§2)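 Cells grown in RPMI 1640 with 10% FBS, penicillin and streptomycin at 37 °C, 5% CO2. Log-phase cells trypsinized, washed twice, seeded at about 5,000 per well and left overnight. Compounds in DMSO added for 72 h at 37 °C. Viability read by MTS-type absorbance assay (CellTiter 96 AQueous One). IC50 in μM relative to DMSO control. Vinblastine as positive control.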

Candida albicans = test: Antimicrobial activity against Candida albicans incubated for 4 days by broth microdilution method; type: functional; how it was run: as §1
HT-29 = test: Cytotoxicity against human HT-29 cells assessed as reduction in cell growth incubated for 72 hrs; type: functional, cell-based; details: HT-29, 72 h; how it was run: as §2
[1] = tested on: Mycolicibacterium smegmatis; test: Antimicrobial activity against Mycobacterium smegmatis incubated for 4 days by broth microdilution method; type: functional; how it was run: as §1
Aspergillus niger = test: Antimicrobial activity against Aspergillus niger incubated for 4 days by broth microdilution method; type: functional; how it was run: as §1

| SMILES | MIC (Escherichia coli) | MIC (Staphylococcus aureus) | IC50 (MDA-MB-435) | MIC (Candida albicans) | IC50 (HT-29) | MIC [1] | MIC (Aspergillus niger) | MIC (Escherichia coli; 96 h) | MIC (Staphylococcus aureus; 96 h) | MIC (Candida albicans; 96 h) | MIC ([1]; 96 h) | MIC (Aspergillus niger; 96 h) |
| --- | --- | --- | --- | --- | --- | --- | --- | --- | --- | --- | --- | --- |
| COc1cc(/C=C/C(=O)NCCc2ccc(O)cc2)ccc1O [N-TRANS-FERULOYL TYRAMINE] | inactive | inactive | > 20 µM | inactive | > 20 µM | inactive | inactive | – | – | – | – | – |
| COc1ccc(C[C@@H]2COc3c(OC)c(OC)cc(O)c3C2=O)cc1O | inactive | inactive | 1.1 µM | inactive | 17.3 µM | inactive | inactive | – | – | – | – | – |
| COc1cc(O)c2c(c1O)OC[C@@H](Cc1ccc(O)cc1)C2=O | inactive | inactive | > 20 µM | inactive | > 20 µM | inactive | inactive | – | – | – | – | – |
| COc1cc(O)c2c(c1OC)OC/C(=C\c1ccc(O)cc1)C2=O | inactive | inactive | 13.2 µM | inactive | > 20 µM | inactive | inactive | – | – | – | – | – |
| COc1cc(O)c2c(c1OC)OC/C(=C\c1ccc(O)c(O)c1)C2=O | – | – | 4.6 µM | – | > 20 µM | – | – | > 93 mg/L | 93 mg/L (≈ 270 µM) | > 93 mg/L | 47 mg/L (≈ 137 µM) | > 93 mg/L |
| CC[C@]1(O)C[C@@H]2CN(CCc3c([nH]c4ccccc34)[C@@](C(=O)OC)(c3cc4c(cc3OC)N(C)[C@H]3[C@@](O)(C(=O)OC)[C@H](OC(C)=O)[C@]5(CC)C=CCN6CC[C@]43[C@@H]65)C2)C1 [VINBLASTINE] | – | – | 0.0005 µM | – | 0.0045 µM | – | – | – | – | – | – | – |
| COc1cc2c(cc1O)C[C@]21COc2cc(O)cc(O)c2C1=O | inactive | inactive | > 20 µM | inactive | > 20 µM | inactive | inactive | – | – | – | – | – |
| COc1cc(O)c2c(c1OC)OCCC2=O | inactive | inactive | > 20 µM | inactive | > 20 µM | inactive | inactive | – | – | – | – | – |
| COc1cc(O)c2c(c1)OC[C@@](O)(Cc1ccc(O)cc1)C2=O | inactive | inactive | > 20 µM | inactive | > 20 µM | inactive | inactive | – | – | – | – | – |
| CS/C=C/C(=O)OC[C@H](O)c1ccccc1 | inactive | inactive | > 20 µM | inactive | > 20 µM | inactive | inactive | – | – | – | – | – |
| O=C1c2c(O)cc(O)cc2OC[C@H]1Cc1ccc(O)cc1 | – | – | > 20 µM | – | > 20 µM | – | – | > 125 mg/L | > 125 mg/L | > 125 mg/L | 63 mg/L (≈ 220 µM) | > 125 mg/L |
| COc1cc2c(c(O)c1O)C(=O)[C@H](Cc1ccc(O)cc1)CO2 | inactive | inactive | > 20 µM | inactive | > 20 µM | inactive | inactive | – | – | – | – | – |
| C[C@@H]1[C@H](O)[C@@H](C)/C=C/C=C/C=C/C=C/C=C/C=C/C=C/[C@H](O[C@@H]2O[C@H](C)[C@@H](O)[C@H](N)[C@@H]2O)C[C@@H]2O[C@](O)(C[C@@H](O)C[C@@H](O)[C@H](O)CC[C@@H](O)C[C@@H](O)CC(=O)O[C@H]1C)C[C@H](O)[C@H]2C(=O)O [AMPHOTERICIN B] | – | – | – | – | – | – | – | – | – | 16 mg/L (≈ 17.3 µM) | – | 31 mg/L (≈ 33.5 µM) |
| CC1(C)S[C@@H]2[C@H](NC(=O)[C@H](N)c3ccccc3)C(=O)N2[C@H]1C(=O)O [AMPICILLIN] | – | – | – | – | – | – | – | 8 mg/L (≈ 22.9 µM) | – | – | – | – |
| COc1c(O)c(O)c2c(c1OC)OC[C@@H](Cc1ccc(O)cc1)C2=O | inactive | inactive | > 20 µM | inactive | > 20 µM | inactive | inactive | – | – | – | – | – |
| O=C(O)c1cn(C2CC2)c2cc(N3CCNCC3)c(F)cc2c1=O [CIPROFLOXACIN] | – | – | – | – | – | – | – | – | – | – | 2 mg/L (≈ 6.04 µM) | – |
| CN[C@H](CC(C)C)C(=O)N[C@H]1C(=O)N[C@@H](CC(N)=O)C(=O)N[C@H]2C(=O)N[C@H]3C(=O)N[C@H](C(=O)N[C@H](C(=O)O)c4cc(O)cc(O)c4-c4cc3ccc4O)[C@H](O)c3ccc(c(Cl)c3)Oc3cc2cc(c3O[C@@H]2O[C@H](CO)[C@@H](O)[C@H](O)[C@H]2O[C@H]2C[C@](C)(N)[C@H](O)[C@H](C)O2)Oc2ccc(cc2Cl)[C@H]1O [VANCOMYCIN] | – | – | – | – | – | – | – | – | 0.25 mg/L (≈ 0.173 µM) | – | – | – |
| COc1ccc(C[C@@H]2COc3cc(O)cc(O)c3C2=O)cc1O | – | – | 1 µM | – | > 20 µM | – | – | > 138 mg/L | > 138 mg/L | > 138 mg/L | 17 mg/L (≈ 53.7 µM) | > 138 mg/L |
| COc1c(O)cc(O)c2c1OC/C(=C\c1ccc(O)cc1)C2=O | – | – | > 20 µM | – | > 20 µM | – | – | > 48 mg/L | > 48 mg/L | > 48 mg/L | 24 mg/L (≈ 76.4 µM) | > 48 mg/L |
| O=C1c2c(O)cc(O)cc2OC[C@H]1Cc1ccc(O)c(O)c1 | inactive | inactive | > 20 µM | inactive | > 20 µM | inactive | inactive | – | – | – | – | – |
| COc1cc(O)c2c(c1OC)OC[C@@H](Cc1ccc(O)cc1)C2=O | inactive | inactive | > 20 µM | inactive | > 20 µM | inactive | inactive | – | – | – | – | – |
| O=C1/C(=C/c2ccc(O)cc2)COc2cc(O)cc(O)c21 | inactive | inactive | > 20 µM | inactive | > 20 µM | inactive | inactive | – | – | – | – | – |
| COc1cc(O)c2c(c1OC)OC[C@@H](Cc1ccc(O)c(O)c1)C2=O | inactive | inactive | > 20 µM | inactive | > 20 µM | inactive | inactive | – | – | – | – | – |
